One data set concerns T67. In words: Antiproliferative activity against human T67 cells at 10 uM after 72 hrs by MTT assay. Type of data set: functional, cell-based.
The species entered for another data set is Bos taurus. In words: Antioxidant activity in bovine heart mitochondria assessed as reduction of antimycin A-induced ROS production at 10 uM by fluorescence plate reader analysis. It is filed as functional. In short, it runs like this: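 Submitochondrial particles were given NADH as substrate, and ROS production was induced with 2 μM antimycin A. Compounds were tested at 10 μM, with 1.8 μM mucidin as negative control. ROS were detected with the fluorogenic probe DCFDA.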

In data set [1] the target is T1, Heme oxygenase 1 (Bos taurus) (UniProt Q5E9F2).
T1 sequence (whole entry): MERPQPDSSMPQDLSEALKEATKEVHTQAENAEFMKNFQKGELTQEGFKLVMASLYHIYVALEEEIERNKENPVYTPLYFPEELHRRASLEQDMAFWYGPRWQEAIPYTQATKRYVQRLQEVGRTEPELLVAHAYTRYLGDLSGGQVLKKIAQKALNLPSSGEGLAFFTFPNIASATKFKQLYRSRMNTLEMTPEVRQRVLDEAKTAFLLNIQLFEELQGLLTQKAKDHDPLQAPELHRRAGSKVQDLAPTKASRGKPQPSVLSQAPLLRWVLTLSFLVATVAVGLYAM
In words: Activation of heme oxygenase-1 in BAEC at 10 uM after 6 hrs. In short, it runs like this: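 HO-1 activity measured in bovine aortic endothelial cells exposed to 10 μM compound for 6 h. Control cells received medium alone. Activity is reported as (pmol bilirubin/mg protein)/h, averaged over three independent experiments.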

The test system of data set [2] is Caco-2. In words: Antiproliferative activity against human Caco-2 cells after 72 hrs by MTT assay. It is filed as functional, cell-based. The note with it: Caco-2, 72 h. In short, it runs like this:
(§1)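 Cells were incubated 72 h with compound at 0.1-30 μM, and proliferation was measured by MTT. IC50 is the concentration giving 50% inhibition of proliferation, reported as the mean of two independent experiments.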
On the technique in general: Tetrazolium assays rely on reduction of a dye to a coloured formazan, in cell work by metabolically active cells.

The test system of data set [3] is SH-SY5Y. In words: Antiproliferative activity against human SH-SY5Y cells after 72 hrs by MTT assay. It is filed as functional, cell-based. In short, it runs like this: as §1
The subject of data set [4] is C6. In words: Antiproliferative activity against rat C6 cells after 72 hrs by MTT assay. Type of data set: functional, cell-based. The note with it: C6, 72 h. In short, it runs like this: as §1
Data set [5] is described as follows: Antiproliferative activity against mouse HT22 cells after 72 hrs by MTT assay. The note with it: HT-22, 72 h. It is filed as cell-based. Summed up:
as §1

Data set [6] relates to HaCaT. In words: Antiproliferative activity against human HaCaT cells after 72 hrs by MTT assay. It is filed as cell-based. In short, it runs like this: as §1
The subject of data set [7] is Caco-2. In words: Antiproliferative activity against human Caco-2 cells at 10 uM after 72 hrs by MTT assay. It is filed as functional. In short, it runs like this: (§2)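 Proliferation was measured by MTT after 72 h exposure to compound (range 0.1-30 μM, with the 10 μM point reported). Results are expressed as percent of control cells, as the mean of two independent experiments.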

Data set [8] is described as follows: Antioxidant activity in human fibroblasts assessed as reduction of tert-butyl hydroperoxide-induced ROS production at 10 uM treated 24 hrs before tert-butyl hydroperoxide challenge measured after 30 mins by fluorescence plate reader analysis. Type of data set: functional, Fibroblast. The arrangement: scale not given: the % may be the effect or the level left.

For data set [9], the system named is SH-SY5Y. In words: Antiproliferative activity against human SH-SY5Y cells at 10 uM after 72 hrs by MTT assay. It is filed as functional. Summed up: as §2
Data set [10] has as its system C6. In words: Antiproliferative activity against rat C6 cells at 10 uM after 72 hrs by MTT assay. It is filed as functional. Summed up: as §2
Data set [11] can be described thus: Antiproliferative activity against mouse HT22 cells at 10 uM after 72 hrs by MTT assay. It is filed as cell-based. Particulars: ht-22, 72 h. Summed up: as §2
In data set [12] the test system is HaCaT. In words: Antiproliferative activity against human HaCaT cells at 10 uM after 72 hrs by MTT assay. Type of data set: cell-based. Summed up:
as §2

The nature of data set [13]: Cellular uptake in human T67 cells at 10 uM after 30 mins by fluorescence microscopic analysis. Type of data set: ADME, cell-based. The note with it: t67, 0.5 h. In short, it runs like this: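 T67 glioma cells were pretreated with 10 μM fluorescent probe plus 1 mg/mL oligomycin. Images were taken by inverted fluorescence microscopy after 30 min of incubation, with or without 20 μM CCCP uncoupler to test dependence on mitochondrial potential.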

A short description of data set [14]: Cellular uptake in human T67 cells at 10 uM after 30 mins by fluorescence microscopic analysis in presence of mitochondrial uncoupler carbonyl cyanide m-chlorophenyl-hydrazone. Type of data set: ADME, cell-based. The note with it: t67, 0.5 h. In short, it runs like this: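 T67 glioma cells were pretreated with 10 μM of the fluorescent test compound plus 1 mg/mL oligomycin, an ATP-synthase inhibitor, with 20 μM CCCP uncoupler added. Images were taken by inverted fluorescence microscopy after 30 min of incubation.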

Active and inactive are the calls of the source. No cut-off for these calls is given here.

For orientation: IC50 means the concentration at which inhibition is half-maximal.

For `COc1cc(/C=C2\CNC/C(=C\c3ccc(O)c(OC)c3)C2=O)ccc1O`, the outcome (with T67; in data set [1]) was Active. The outcome in the data set listed under Bos taurus was inactive. Further, the IC50 in the data set on Caco-2 [2] is 0.2 µM; with SH-SY5Y [3] it was 2.1 µM; with C6 [4], 3.9 µM; in data set [5] it was 3.1 µM; in the data set with HaCaT [6], 3 µM.

As to `COc1cc(/C=C/C(=O)CC(=O)/C=C/c2ccc(O)c(OC)c2)ccc1O` [CURCUMIN], the IC50 in the data set on Caco-2 [2] was determined as 15 µM; in the data set on SH-SY5Y [3], 12.8 µM; in the data set with C6 [4] it was 16.1 µM; in data set [5], 20.4 µM; with HaCaT [6], 21.9 µM.

Turning to `COc1cc(/C=C2\CN(C(=O)CCC(=O)NCCCNCCCCNCCCN)C/C(=C\c3ccc(O)c(OC)c3)C2=O)ccc1O`, the Activity is recorded as 40% in the data set on Caco-2 [7]; 45% in [8]; 40% in the data set on SH-SY5Y [9]; 40% in the data set with C6 [10]; 10% in data set [11]; 10% in the data set with HaCaT [12]. For the same molecule, in the data set listed under Bos taurus, the result was Active. Moreover, the IC50 in the data set on Caco-2 [2] is 11.9 µM; with SH-SY5Y [3], 14.2 µM; in the data set with C6 [4], 13.9 µM; in data set [5] it was 19.8 µM; with HaCaT [6], 15.6 µM.

Regarding `COc1cc(/C=C2\CN(C(=O)CCC(=O)NCCCNCCCN)C/C(=C\c3ccc(O)c(OC)c3)C2=O)ccc1O`, the result in the data set filed under Bos taurus was Active. In addition, the Activity in data set [8] worked out at 40%. Further, the IC50 amounted to 16.5 µM in the data set with Caco-2 [2]; 17.8 µM in the data set on SH-SY5Y [3]; 19.9 µM in the data set on C6 [4]; 24.5 µM in data set [5]; 17.7 µM in the data set with HaCaT [6].

Consider `CCOc1cc(/C=C2\CN(C(=O)CCC(=O)NCCCNCCCN)C/C(=C\c3ccc(O)c(OCC)c3)C2=O)ccc1O`, for which the result in the data set listed under Bos taurus was Active. Further, the Activity in data set [8] is 45%. In addition, the IC50 was found to be 16.2 µM in the data set with Caco-2 [2]; 14.6 µM with SH-SY5Y [3]; 14.5 µM with C6 [4]; 18.9 µM in data set [5]; 15.5 µM in the data set with HaCaT [6].

Consider `CCCCCC[C@H]1C(=O)O[C@H](C)[C@H](NC(=O)c2cccc(NC=O)c2O)C(=O)O[C@@H](C)[C@@H]1OC(=O)CC(C)C`, for which the result in the data set listed under Bos taurus was inactive.

On to `CCOc1cc(/C=C2\CN(C(=O)CCC(=O)NCCCNCCCCNCCCN)C/C(=C\c3ccc(O)c(OCC)c3)C2=O)ccc1O`, for which, in the data set filed under Bos taurus, the outcome was Active. Moreover, the Activity in data set [8] is 38%. The IC50 was 14.4 µM in the data set with Caco-2 [2]; 20.8 µM with SH-SY5Y [3]; 14.2 µM with C6 [4]; 18.4 µM in [5]; 15.7 µM in the data set with HaCaT [6].

As for `COc1cc(/C=C2\CN(C(=O)CCC(=O)N(CCCNCCCCNCCCN)Cc3ccc(-c4nc5ccccc5s4)cc3)C/C(=C\c3ccc(O)c(OC)c3)C2=O)ccc1O`, the Drug uptake entry in data set [13] is reported as “Active”; in [14] it was “Not Active”.
